Assay results as given in the EternaBench riboswitch data.

Test system: MS2 coat protein
Assay: apparent Kd, MS2 coat protein; higher = weaker binding; RNA-MaP array; FMN 200 µM where present
Outline: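 Apparent Kd: the median of filtered binding-curve fits from single clusters. Designs were transcribed on Illumina sequencing-chip clusters by stalled E. coli RNA polymerase and titrated with SNAP-549-labelled MS2 coat protein from 0.7 or 1.5 nM, doubling to 3 µM, in 100 mM Tris-HCl pH 7.5, 80 mM KCl, 4 mM MgCl2, BSA, DTT, yeast tRNA and Tween-20. Each series ran without and then with constant ligand, and green signal was normalised to red-channel RNA signal and control-cluster median Fmax.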

[1] = designed as: OFF switch for flavin mononucleotide, no ligand
[2] = ligand present: flavin mononucleotide, designed as: OFF switch for flavin mononucleotide
[3] = designed as: ON switch for flavin mononucleotide, no ligand
[4] = ligand present: flavin mononucleotide, designed as: ON switch for flavin mononucleotide

| Sequence | apparent Kd [1] [nM] | apparent Kd [2] [nM] | apparent Kd [3] [nM] | apparent Kd [4] [nM] |
| --- | --- | --- | --- | --- |
| GGUACUCAAAGAGUACUUGGUCGAACAUGAGGAUCACCCAUGUAGGAUAUACAAAGCAAGAAGUAGUAGAAGGACAUGUGCAGC | 12.9 | 16.2 | – | – |
| GGGUACAUCGGAGGAUAUCAUGUAAAUACAUGAGGAUCACCCAUGUCGAUGGAGAAAUCGGAGAUUGAGAAGGCCGAUGUACCG | – | – | 16.9 | 7.1 |
| AAUUAGGUCACAGGAUAUACAACAACCAAUGCUGUAGAAGGGUGACACAUACUUAGCUGACAUGAGGAUCACCCAUGUAACCAC | – | – | 31.4 | 8.87 |
| GUCAGCGCGUGAGGAUAUACAACACUGCUUCGGCAGUGUAUUAAGAUCACAUGAGGAUCACCCAUGUAGAAGGCACGAGCUGAU | 14 | 263 | – | – |
| UGUCGGAGCAGAGGAUAUUACAUGAGGAUCACCCAUGUAUGAACCAAUAGCUGGAAACAGCAAUGUAAGAAGGCUGCUCCGCCA | 11.8 | 187 | – | – |
| CCUGUGUGAGGAUAUCUACGCCAUGUCUUUGACAUGGCGCAAGAGAAGGCACAUGAGGAUCACCCAUGUACUUC | 22.6 | 135 | – | – |
| UCAUACAUGACAUGACAUGAGGAUCACCCAUGUCCAUGUUACAAGGAUAUGUACAUGAAACAUGUACAGAAGGUGUAUUGGACU | 15.4 | 29.4 | – | – |
| GAUUAACAUGAGGAUCACCCAUGUGAGGAUAUGGAAUGGCUCAUUUUUUGAUUCCCGUCUAGAAGGCACAUCUU | 71.8 | 83.8 | – | – |
| GGUUGGCGAGGAUAUACAUGAGGAUCACCCAUGUGGUCCUGUGGCUGGUCAAAACUUUGUAGAAGGCGCGGGUC | 83.1 | 101 | – | – |
| GGAGCCAGCACCGAGGAUAUUCAUAUUAAAACAUGAGGAUCACCCAUGUAGGCCAGAAGGCCUUGGGAGAAGGCGGACUGGCUCG | – | – | 206 | 11.4 |
| CCAGCAACAUGAGGAUCACCCAUGUAGGAUAUCGCUAUUGUAAUCAUGAAACAUGAUUACAAUAGCGAGAAGGACAUAUGCUUU | 11 | 12 | – | – |
| AAUCCACAUGAGGAUCACCCAUGUGAGGAUAUGAUACUAUGUACUUCGGUACAUAGUAUCAGAAGGCACAAAGG | 54.8 | 99.6 | – | – |
| AUGCUUCUCUCAGGAUAUUACAACAUGAGGAUCACCCAUGUACAUGACAUGACGAUCACGCAUGUUAAGAAGGGAGAGAAGCAU | 718 | 583 | – | – |
| UUGCGACAUGAGGAUCACCCAUGUCAGGAUAUAUUGUAGAAACUGGUUGCGACCAGGCGUAGAAGGGACAUGGC | 28.6 | 37.7 | – | – |
| UAGUAUAAGGGCAUUAAACAUGAGGAUCACCCAUGUACGUUAGAGGAUAUGCAUUACAGUUGAGAGUAGAAGGUUAGAGAAGGG | 44.4 | 45.3 | – | – |
| AUAUGAUAGAUAGGAUAUACUGAGGUUGAAUGGGUAGAAGGAUCGAUAGGGAAGACUACAUGAGGAUCACCCAUGUUGUGGAUU | – | – | 88.4 | 52.6 |
| GGUACUCAAAGAGUACCAAUAUGAACAUGAGGAUCACCCAUGUAGGAUAUGCUACUCAAAGAGUAGCAGAAGGACAUGUGUCUA | 16.7 | 75.5 | – | – |
| UUUGUUUGCGGAGGAUAUAUAAGUGGAUCACCCAUAGAAGGCCGAACAUGAGGAUCACCCAUGUUACAUGAGGAUCACCCAUGU | 45.8 | 51.5 | – | – |
| UCCUUGUCCUGAGGAUAUCCGUGGUGACCGAAAGGAGAAGGCAGGACAUGAGGAUCACCCAUGUACCCAGAAAACGUGCAGAGU | 66.5 | 458 | – | – |
| GCAUGAGACUAAGGAUAUGAUGUACCUAUAUGUGACAUGAGGAUCACCCAUGUGGUAAGUAUGAUUCAGAAGGUAGAGAUAUGC | – | – | 67.8 | 28.3 |
| GGAUCCAACACAGGAUAUGCUGGACUUUGUCCAGCAGAAGGGUGAAGAACAUGAGGAUCACCCAUGUGGAUCCAUACAUUUAAU | – | – | 254 | 15.7 |

| Sequence | apparent Kd [1] [nM] | apparent Kd [2] [nM] | apparent Kd [3] [nM] | apparent Kd [4] [nM] |
| --- | --- | --- | --- | --- |
| GGGUUUGGUGUGAGGAUAUGUUUGGGUAAACCCGGGCAGAAGGCACAUGAGGAUCACCCAUGUAAGCCGGGCCC | 14.9 | 14.7 | – | – |
| UGAGCCGGCACUGAGGAUAUUCAUAAUAAAACAUGAGGAUCACCCAUGUAGGCCAGAAGGCCUUGGGAGAAGGCAGGUCGGCUCA | – | – | 257 | 23.3 |
| ACAUGAUCAGGAUAUACAUGAGGAUCACCCAUGUAAAUAAAAAAAAAACUUUCUUUAUGUAGAAGGGAUCUUGU | 21 | 30.1 | – | – |
| UGAUCGAGAGAUCUUAGAUUCUGGUAGGAUAUACAUUAUAGAAGUUAUACAUGAGGAUCACCCAUGUAGAAGGACUAGAGUCUA | 5.73 | 7.54 | – | – |
| AAGUAGUGAGGAUAUACAUGGAUAUACAUUCAUGUGGACCUACAUGAGGAUCACCCAUGUAGAAGGCACUACUA | 42.6 | 61.6 | – | – |
| AUCGAACAUGAGGAUCACCCAUGUUAGGAUAUUGGAUAGCGCGCUGGUGUAGUGUAUCCAAGAAGGGACUGGUG | 66.5 | 101 | – | – |
| UUAUAUAGGUAGGAUAUCGAUUUUAAUUAUUUUCGAGAAGGGUCAACAUGAGGAUCACCCAUGUCAGCAUGUAU | 58.7 | 49.1 | – | – |
| CGAGGACAUGAGGAUCACCCAUGUAGCUACAAAAUGCAGCGACAGGAUAUCCUCUGGUUCCCAUAGGAGAAGGGUCAAACCUUG | – | – | 26.8 | 47.5 |
| AAUCUAAUCCUUAAACAUGAGGAUCACCCAUGUAUUGGCAAGUAGGAUAUCGAUAAAUAUUUCAACGAGAAGGACUAUACAAAA | 21.7 | 31.7 | – | – |
| CUUUUGUGAGGAUAUCAGUAGUAGAACAAUAGUACUACUACUGAGAAGGCACAUGAGGAUCACCCAUGUUCCUC | 62.5 | 455 | – | – |
| UUAAGGGACUGAGGAUAUACAUGAAUUAUGUUUGUAGAAGGCAGAUUGUUAGUUUAUUCACUAUACAUGAGGAUCACCCAUGUU | 25.1 | 20.6 | – | – |
| AAUUAACUCACAGGAUAUAGCAGAGGUCGAGUGUACUUACAGGCGACGAGGCUAGAAGGGUGACCACAUGAGGAUCACCCAUGU | – | – | 621 | 103 |
| AGAAACUACGAGAAGGACAUGUGGUCCAAAAGAAACAUGAGGAUCACCCAUGUAGGAUAUCGUAGUUUCAGGAUCGUGAGAUCA | 280 | 56.8 | – | – |
| GGGUACAUCGGAGGAUAUCAUGUAAAUACAUGAGGAUCACCCAUGUCGAUGGAGACAUCUGAGAUUGAGAAGGCCGAUGUACCG | – | – | 19.4 | 6.45 |
| GAUUCGCGUGAGAAGGACAUGAGGAUCACCCAUGUAGGAUAUCACGGUCCGUAGAGGAUUUCAAACCGUACUGGGUCAUAGUGU | – | – | 14.4 | 6.56 |
| UGUUACUAGUAAGGAUAUACUUGCAAUUAGCUUGUAGAAGGUACAGUCUUUUGUAUAACAUGUUUACAUGAGGAUCACCCAUGU | – | – | 10.4 | 9.05 |
| ACAUGAGGAUCACCCAUGUGAACAUAGGAUAUUGGUGAUCAGGCGUGUUAUACAGGAUAGGUCUGCGAGAAGGGUGUACGUUGC | – | – | 367 | 71.7 |
| ACAAGAUCAGGAUAUACAUGAGGAUCACCCAUGUAUUUCAAAAAAAAACUUUCUUUAUGUAGAAGGGAUCUUGU | 14.7 | 13.5 | – | – |
| CUCUCACAGUCAGGAUAUGACGCGGAACAUGAGGAUCACCCAUGUGACGUCCCUCCAUGUACCCGUCAGAAGGGAUUAAUGGAC | 720 | 480 | – | – |
| AAACAAAGGUGGAAACGGGAACCACAUGAGGAUCACCCAUGUAAGGAUAUCGACCAGCGGUGCGGCGAGAAGGUACAUAGGAAC | 20.3 | 29.7 | – | – |
| AAUAAUAAGGAGGAUAUCGUAUCGGAAACGAUACGAGAAGGUCUAACAUGAGGAUCACCCAUGUUCCUCAAAUA | 38.1 | 54.3 | – | – |
